This note sets out measurements from ChEMBL document CHEMBL3351257, “Total syntheses of parthenolide and its analogues with macrocyclic stereocontrol” (J Med Chem, 2014).

Common to all, as to assay type: functional, cell-based
In one experiment the test system is MCF7. The experiment can be described thus: Cytotoxicity against human MCF7 cells assessed as cell viability after 72 hrs by CCK cell proliferation assay. Conditions: MCF7, 72 h. In short, it runs like this: (§1)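 Cells plated at 3,000–5,000 per well; dosing began 24 h after plating, using a rising concentration series. After 72 h, cell counting kit reagent added and incubation continued 1–4 h. Viable cells read as OD at 450 nm. Inhibition rate = (1 − OD treated/OD control) × 100%. Wells in triplicate, each compound tested three times; IC50 is the mean of three independent experiments.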

A short description of experiment [1]: Cytotoxicity against human SUM159 cells assessed as cell viability after 72 hrs by CCK cell proliferation assay. Conditions: SUM-159-PT. The method in brief: as §1
Experiment [2] is described as follows: Cytotoxicity against human HL60 cells assessed as cell viability after 72 hrs by CCK cell proliferation assay. Conditions: HL-60, 72 h. The method in brief:
as §1

In another experiment the test system is C6. The experiment can be described thus: Cytotoxicity against rat C6 cells assessed as cell viability after 72 hrs by CCK cell proliferation assay. Conditions: C6, 72 h. In short, it runs like this: as §1

One may read the IC50 as the concentration needed to halve the response being measured.

As for `C=C1C(=O)O[C@H]2[C@@H]1CC/C(C)=C\CC[C@@]1(C)O[C@@H]21`, the IC50 came to 13 µM in the experiment with MCF7, 3.5 µM in experiment [1], 4.2 µM in experiment [2] and 41.8 µM with C6.
For `C=C1C(=O)O[C@H]2[C@H]1CC/C(C)=C\CC[C@@]1(C)O[C@@H]21`, in that order: 5.9 µM, 7.7 µM, 1.2 µM and 3.9 µM.
For `C=C1C(=O)O[C@@H]2C3O[C@]3(C)CC/C=C(\C)CC[C@@H]12` (stereo partly specified), in that order: 6.9 µM, 10.3 µM, 2.5 µM and 6.6 µM.
The matching figures for `C=C1C(=O)O[C@H]2[C@@H]1CC/C(C)=C/CC[C@@]1(C)O[C@@H]21`: 17.6 µM, 12.3 µM, 2.9 µM and 24 µM.
